ChEMBL document CHEMBL1137574, “Synthesis and structure-activity relationship for a novel class of potent and selective carbamate-based inhibitors of hormone selective lipase with acute in vivo antilipolytic effects” (J Med Chem, 2007)

Legend:
[1] = biological target: Cholinesterase (Homo sapiens, UniProt P06276); assay: Inhibition of butyrylcholine esterase
[2] = biological target: Acetylcholinesterase (Homo sapiens, UniProt P22303); assay: Inhibition of acetylcholine esterase
In short: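 Acetylcholinesterase activity measured with acetylthiocholine substrate. Inhibitor at six concentrations in 5-fold steps from a maximum of 100 µM, duplicate measurements averaged. IC50 from variable-slope sigmoidal dose-response fit.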

[3] = biological target: T1, Hormone-sensitive lipase (Homo sapiens, UniProt Q05469); assay: Inhibition of recombinant human hormone-sensitive lipase
T1 sequence (Q05469 whole entry): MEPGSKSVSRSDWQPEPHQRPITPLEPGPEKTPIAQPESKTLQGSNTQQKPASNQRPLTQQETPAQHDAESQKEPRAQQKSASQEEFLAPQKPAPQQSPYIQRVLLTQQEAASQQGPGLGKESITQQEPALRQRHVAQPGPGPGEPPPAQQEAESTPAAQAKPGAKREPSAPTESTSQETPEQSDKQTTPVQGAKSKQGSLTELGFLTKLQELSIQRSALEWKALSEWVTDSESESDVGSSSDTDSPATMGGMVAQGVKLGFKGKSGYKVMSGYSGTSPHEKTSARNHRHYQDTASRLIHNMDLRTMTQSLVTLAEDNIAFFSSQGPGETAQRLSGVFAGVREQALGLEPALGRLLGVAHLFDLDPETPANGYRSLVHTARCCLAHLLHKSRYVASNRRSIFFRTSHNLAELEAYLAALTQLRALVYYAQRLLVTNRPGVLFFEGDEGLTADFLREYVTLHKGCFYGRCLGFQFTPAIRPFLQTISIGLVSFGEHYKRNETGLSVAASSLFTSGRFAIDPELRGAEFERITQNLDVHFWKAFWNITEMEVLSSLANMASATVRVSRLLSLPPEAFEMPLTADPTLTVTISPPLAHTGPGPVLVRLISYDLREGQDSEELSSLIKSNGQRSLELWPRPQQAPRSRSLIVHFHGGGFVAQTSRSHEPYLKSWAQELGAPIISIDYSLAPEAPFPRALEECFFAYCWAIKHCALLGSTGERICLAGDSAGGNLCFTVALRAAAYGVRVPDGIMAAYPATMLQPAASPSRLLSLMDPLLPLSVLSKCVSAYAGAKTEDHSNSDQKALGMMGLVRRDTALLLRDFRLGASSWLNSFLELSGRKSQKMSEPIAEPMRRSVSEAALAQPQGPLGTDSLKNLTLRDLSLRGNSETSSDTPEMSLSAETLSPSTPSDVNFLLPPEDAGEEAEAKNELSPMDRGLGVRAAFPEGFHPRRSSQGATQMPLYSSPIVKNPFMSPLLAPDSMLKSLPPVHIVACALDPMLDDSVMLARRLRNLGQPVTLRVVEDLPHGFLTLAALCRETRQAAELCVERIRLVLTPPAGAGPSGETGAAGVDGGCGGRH

[4] = Oral bioavailability in Sprague-Dawley rat at 1 mg/kg, po; format: ADME, organism-based; settings: in vivo
In short: (§1)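 Male Sprague-Dawley rats, 12 weeks old, dosed by oral gavage and i.v. in 10% hydroxypropyl cyclodextrin in phosphate buffer pH 7.0, with one rat per time point. Plasma was diluted 1:1 in 10% methanol, centrifuged and quantified by turbulent-flow chromatography–tandem MS against plasma calibration curves (10-3000 ng/mL).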

[5] = Cmax in Sprague-Dawley rat at 0.5 mg/kg, iv and 1 mg/kg, po; format: ADME, organism-based; settings: in vivo; in short: as §1
[6] = Clearance in Sprague-Dawley rat at 1.1 mg/kg, iv and 2.2 mg/kg, po; format: ADME, organism-based; settings: in vivo
In short: (§2)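 Rat PK study, one rat per time point. Dosed i.v. and p.o. by gavage in 10% hydroxypropyl cyclodextrin in phosphate buffer pH 7.0; one compound was given in 20% Tween 80 plus 5% glucose in phosphate buffer pH 7.0. Plasma was diluted 1:1 with 10% methanol and centrifuged, then quantified by turbulent-flow chromatography–MS/MS against plasma calibration curves spanning 10-3000 ng/mL.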

[7] = Oral bioavailability in Sprague-Dawley rat at 2.2 mg/kg, po; format: ADME, organism-based; settings: in vivo; in short: as §2

Acetylcholinesterase, sequence (P22303 whole entry): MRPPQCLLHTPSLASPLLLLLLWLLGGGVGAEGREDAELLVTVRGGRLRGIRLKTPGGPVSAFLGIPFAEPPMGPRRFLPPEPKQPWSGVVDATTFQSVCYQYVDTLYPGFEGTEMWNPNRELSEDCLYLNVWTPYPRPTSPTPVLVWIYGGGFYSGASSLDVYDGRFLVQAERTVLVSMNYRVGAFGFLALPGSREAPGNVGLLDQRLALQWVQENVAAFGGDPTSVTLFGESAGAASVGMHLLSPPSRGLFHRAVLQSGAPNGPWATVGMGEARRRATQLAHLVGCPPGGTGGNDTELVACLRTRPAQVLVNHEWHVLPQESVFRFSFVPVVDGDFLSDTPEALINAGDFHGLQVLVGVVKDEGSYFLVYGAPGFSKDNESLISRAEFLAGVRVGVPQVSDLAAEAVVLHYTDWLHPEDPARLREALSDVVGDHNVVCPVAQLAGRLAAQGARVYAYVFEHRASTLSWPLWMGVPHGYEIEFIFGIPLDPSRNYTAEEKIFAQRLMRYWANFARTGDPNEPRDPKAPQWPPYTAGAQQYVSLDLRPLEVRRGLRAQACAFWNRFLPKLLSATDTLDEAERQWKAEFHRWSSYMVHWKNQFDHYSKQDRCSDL
Cholinesterase, sequence (P06276 whole entry): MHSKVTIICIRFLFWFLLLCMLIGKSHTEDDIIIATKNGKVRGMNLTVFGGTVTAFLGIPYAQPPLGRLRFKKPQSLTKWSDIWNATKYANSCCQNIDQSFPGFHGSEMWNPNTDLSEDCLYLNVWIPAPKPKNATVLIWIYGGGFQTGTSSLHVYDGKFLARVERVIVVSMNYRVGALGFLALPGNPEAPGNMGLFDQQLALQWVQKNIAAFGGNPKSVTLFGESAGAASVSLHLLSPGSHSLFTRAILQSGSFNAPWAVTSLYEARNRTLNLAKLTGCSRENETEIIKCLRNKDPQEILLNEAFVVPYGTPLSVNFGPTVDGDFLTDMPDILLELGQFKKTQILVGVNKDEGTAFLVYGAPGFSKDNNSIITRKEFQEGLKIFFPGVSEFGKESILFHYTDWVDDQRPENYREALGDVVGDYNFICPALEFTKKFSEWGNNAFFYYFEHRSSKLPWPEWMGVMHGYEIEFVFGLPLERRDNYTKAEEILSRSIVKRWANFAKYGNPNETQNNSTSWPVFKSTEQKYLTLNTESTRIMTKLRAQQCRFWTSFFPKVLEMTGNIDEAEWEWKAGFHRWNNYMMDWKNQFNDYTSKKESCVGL

Row | SMILES | IC50 [1] | IC50 [2] | further results
1 | CN(C(=O)Oc1ccc(Oc2ncc(C(F)(F)F)cc2Cl)cc1)c1ccccc1 | > 50 µM | > 50 µM | 
2 | O=C(Oc1ccc(Oc2ccc(C(F)(F)F)cn2)cc1)N1CCc2ccccc2C1 | > 50 µM | > 50 µM | 
3 | O=C(Oc1ccc(Oc2ccc(C(F)(F)F)cn2)cc1)N1CCC(Cc2ccccc2)CC1 | > 50 µM |  | 
4 | CN(C(=O)Oc1ccc(Oc2ncc(Cl)cc2Cl)cc1)c1ccccc1 | > 50 µM | > 50 µM | 
5 | CN(C(=O)Oc1ccc(Oc2c(Cl)cncc2Cl)cc1)c1ccccc1 | > 50 µM | > 50 µM | 
6 | O=C(Oc1ccc(Oc2ccc(C(F)(F)F)cn2)cc1)N1CCCc2ccc(C(F)(F)F)cc21 | > 50 µM | > 50 µM | IC50 [3]: > 5 µM
7 | O=C(c1ccccc1)C1CCN(C(=O)Oc2ccc(Oc3ccc(C(F)(F)F)cn3)cc2)CC1 | > 50 µM |  | 
8 | O=C(Oc1ccc(Oc2ccc(C(F)(F)F)cn2)cc1)N1CCOCC1 | > 50 µM | > 50 µM | bioavailability [4]: 12%; Cmax [5]: 21 ng/mL
9 | CC(C)N(C)C(=O)Oc1ccc(Oc2ccc(C(F)(F)F)cn2)cc1 | > 50 µM | > 50 µM | IC50 [3]: > 5 µM
10 | CN(Cc1ccccc1)C(=O)Oc1ccc(Oc2ccc(C(F)(F)F)cn2)cc1 | > 50 µM | > 50 µM | 
11 | CC1CN(C(=O)Oc2ccc(Oc3ccc(C(F)(F)F)cn3)cc2)CC(C)O1 (stereo not drawn) | > 50 µM | > 50 µM | 
12 | CN(C(=O)Oc1ccc(Oc2ccc(C(F)(F)F)cn2)cc1)c1ccccc1Cl | > 50 µM | > 50 µM | 
13 | Cc1ccccc1N(C)C(=O)Oc1ccc(Oc2ccc(C(F)(F)F)cn2)cc1 | > 50 µM | > 50 µM | 
14 | CN(C(=O)Oc1ccc(Oc2ccccc2)cc1)c1ccccc1 | > 50 µM | > 50 µM | IC50 [3]: > 5 µM
15 | CN(C)C(=O)Oc1ccc(Oc2ncc(Cl)cc2Cl)cc1 | > 50 µM | > 50 µM | IC50 [3]: > 50 µM
16 | CN(C(=O)Oc1ccc(Oc2ccc(C(F)(F)F)cn2)cc1)c1ccccc1 | > 50 µM | > 50 µM | clearance [6]: 61 mL/min/kg; bioavailability [7]: 16%
17 | Cc1cccc(N(C)C(=O)Oc2ccc(Oc3ccc(C(F)(F)F)cn3)cc2)c1 | > 50 µM | > 50 µM | 
18 | O=C(Oc1ccc(Oc2ncc(Cl)cc2Cl)cc1)N1CCOCC1 | > 50 µM | > 50 µM | 
19 | CN(C(=O)Oc1ccc(Oc2ccc(Cl)cn2)cc1)c1ccccc1 | > 50 µM | > 50 µM | 

Row | SMILES | IC50 [1] | IC50 [2] | further results
20 | O=C(Oc1ccc(Oc2ncc(Cl)cc2Cl)cc1)N1CCCC1 | > 50 µM | > 50 µM | 
21 | O=C(Oc1ccc(Oc2ccc(C(F)(F)F)cn2)cc1)N1CCc2ccccc21 | > 50 µM | > 50 µM | IC50 [3]: > 3 µM
22 | CN(C(=O)Oc1ccc(Oc2ccc(C(F)(F)F)cn2)cc1)c1cccc(Cl)c1 | > 50 µM | > 50 µM | 
23 | CC1CCCCN1C(=O)Oc1ccc(Oc2ccc(C(F)(F)F)cn2)cc1 (stereo not drawn) | > 50 µM | > 50 µM | IC50 [3]: > 5 µM
24 | CN(C(=O)Oc1ccc(Oc2ccc(C(F)(F)F)cn2)cc1)c1ccc(Cl)cc1 | > 50 µM | > 50 µM | 
25 | COc1ccc(N(C)C(=O)Oc2ccc(Oc3ccc(C(F)(F)F)cn3)cc2)cc1 | > 50 µM | > 50 µM | 
26 | CCCCNC(=O)Oc1ccc(Oc2ncc(Cl)cc2Cl)cc1 | 19 µM | > 50 µM | 
27 | O=C(Oc1ccc(Oc2ccc(C(F)(F)F)cn2)cc1)N1Cc2ccccc2C1 | > 50 µM | > 50 µM | 
28 | CCN(C(=O)Oc1ccc(Oc2ccc(C(F)(F)F)cn2)cc1)c1ccccc1 |  |  | IC50 [3]: > 5 µM
29 | Cc1ccc(N(C)C(=O)Oc2ccc(Oc3ccc(C(F)(F)F)cn3)cc2)cc1 | > 50 µM | > 50 µM | 
30 | COc1ccccc1N(C)C(=O)Oc1ccc(Oc2ccc(C(F)(F)F)cn2)cc1 | > 50 µM | > 50 µM | 
31 | CN(C(=O)Oc1ccc(Nc2ccc(C(F)(F)F)cn2)cc1)c1ccccc1 | > 50 µM | > 50 µM | 
32 | CN(C(=O)Oc1ccc(Oc2ccc(C(F)(F)F)cn2)cc1)C1CCCCC1 | > 50 µM | > 50 µM | IC50 [3]: > 5 µM
33 | O=C(Oc1ccc(Oc2ccc(C(F)(F)F)cn2)cc1)N1CCCC1 | > 50 µM | > 50 µM | 
34 | CN(C(=O)Oc1ccc(Oc2ccc(C(F)(F)F)cn2)cc1)C(C)(C)C | > 50 µM | > 50 µM | IC50 [3]: > 5 µM
35 | O=C(Oc1ccc(Oc2ccc(C(F)(F)F)cn2)cc1)N1CCCCC1 | 8.2 µM | > 50 µM | 
36 | CC1CCN(C(=O)Oc2ccc(Oc3ccc(C(F)(F)F)cn3)cc2)CC1 | > 50 µM | > 50 µM | 
37 | CC1CCCN(C(=O)Oc2ccc(Oc3ccc(C(F)(F)F)cn3)cc2)C1 (stereo not drawn) | > 50 µM | > 50 µM | 
